Experimental data: ChEMBL document CHEMBL3244425 (J Med Chem, 1979)

Tests used:
[1] = Fraction unbound in 22% albino mouse serum at 10 uM by equilibrium dialysis method in presence of diisopropyl fluorophosphate; assay type: ADME, cell-free
serum albumin = serum albumin (Homo sapiens, UniProt P02768); experiment: Binding affinity to human serum albumin at 10 uM after 12 to 20 hrs by scintillation spectrometry; assay type: ADME
Summary of the method: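 HSA as supplied (lipid under 10 mg/g), 1% (10 mg/mL) in 0.05 M buffer. Equilibrium dialysis against buffer for 12-20 h at room temperature, with 10 μM radiolabeled substrate. Free percentage is taken from the ratio of radioactivities on the two sides, then corrected for partial hydrolysis using TLC of ether extracts.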

[2] = Ratio of oxazepam level in brain to blood in albino mouse at 10 mg equivalent of oxazepam/kg after 3 mins; assay type: ADME, tissue-based; settings: 0.05 h
Mus musculus [3] = experiment: Drug excretion in albino mouse assessed as unexcreted drug at 10 mg equivalent of oxazepam/kg after 150 hrs; assay type: ADME, organism-based; settings: in vivo
[4] = Ratio of oxazepam level in brain to blood in albino mouse at 10 mg equivalent of oxazepam/kg after 6 mins; assay type: ADME, tissue-based; settings: 0.1 h
[5] = Ratio of oxazepam level in brain to blood in albino mouse at 10 mg equivalent of oxazepam/kg after 20 mins; assay type: ADME, tissue-based
[6] = Ratio of oxazepam level in brain to blood in albino mouse at 10 mg equivalent of oxazepam/kg after 1 min; assay type: ADME, tissue-based
[7] = Ratio of oxazepam level in brain to blood in albino mouse at 10 mg equivalent of oxazepam/kg after 12 mins; assay type: ADME, tissue-based; settings: 0.2 h
[8] = Ratio of oxazepam level in brain to blood in albino mouse at 10 mg equivalent of oxazepam/kg after 40 mins; assay type: ADME, tissue-based
[9] = Ratio of oxazepam level in brain to blood in albino mouse at 10 mg equivalent of oxazepam/kg after 10 mins; assay type: ADME, tissue-based
[10] = Ratio of oxazepam level in brain to blood in albino mouse at 10 mg equivalent of oxazepam/kg after 30 mins; assay type: ADME, tissue-based; settings: 0.5 h
Mus musculus [11] = experiment: Drug excretion in albino mouse assessed as unexcreted drug at 10 mg equivalent of oxazepam/kg after 96 hrs; assay type: ADME, organism-based; settings: in vivo
[12] = Ratio of oxazepam level in brain to blood in albino mouse at 10 mg equivalent of oxazepam/kg after 5 mins; assay type: ADME, tissue-based
[13] = Ratio of oxazepam level in brain to blood in albino mouse at 5 mg equivalent of oxazepam/kg after 2 mins; assay type: ADME, tissue-based
[14] = Ratio of oxazepam level in brain to blood in albino mouse at 5 mg equivalent of oxazepam/kg after 10 mins; assay type: ADME, tissue-based
[15] = Ratio of oxazepam level in brain to blood in albino mouse at 5 mg equivalent of oxazepam/kg after 40 mins; assay type: ADME, tissue-based
[16] = Ratio of oxazepam level in brain to blood in albino mouse at 5 mg equivalent of oxazepam/kg after 5 mins; assay type: ADME, tissue-based
[17] = Ratio of oxazepam level in brain to blood in albino mouse at 5 mg equivalent of oxazepam/kg after 20 mins; assay type: ADME, tissue-based
[18] = Ratio of oxazepam level in brain to blood in albino mouse at 5 mg equivalent of oxazepam/kg after 1 min; assay type: ADME, tissue-based
Mus musculus [19] = experiment: Drug excretion in albino mouse assessed as unexcreted drug at 5 mg equivalent of oxazepam/kg after 96 hrs; assay type: ADME, organism-based; settings: in vivo
[20] = Ratio of oxazepam level in brain to blood in albino mouse at 5 mg equivalent of oxazepam/kg after 3 mins; assay type: ADME, tissue-based; settings: 0.05 h
Mus musculus [21] = experiment: Drug excretion in albino mouse assessed as unexcreted drug at 5 mg equivalent of oxazepam/kg after 150 hrs; assay type: ADME, organism-based; settings: in vivo
Mus musculus [22] = experiment: Drug excretion in albino mouse assessed as unexcreted drug at 10 mg equivalent of oxazepam/kg after 100 to 150 hrs; assay type: ADME, organism-based; settings: in vivo
[23] = Ratio of oxazepam level in brain to blood in albino mouse at 15 mg equivalent of oxazepam/kg after 20 mins; assay type: ADME, tissue-based
[24] = Ratio of oxazepam level in brain to blood in albino mouse at 15 mg equivalent of oxazepam/kg after 40 mins; assay type: ADME, tissue-based
[25] = Ratio of oxazepam level in brain to blood in albino mouse at 15 mg equivalent of oxazepam/kg after 6 mins; assay type: ADME, tissue-based; settings: 0.1 h
[26] = Ratio of oxazepam level in brain to blood in albino mouse at 15 mg equivalent of oxazepam/kg after 1 min; assay type: ADME, tissue-based
[27] = Ratio of oxazepam level in brain to blood in albino mouse at 15 mg equivalent of oxazepam/kg after 3 mins; assay type: ADME, tissue-based; settings: 0.05 h
[28] = Ratio of oxazepam level in brain to blood in albino mouse at 15 mg equivalent of oxazepam/kg after 12 mins; assay type: ADME, tissue-based; settings: 0.2 h
[29] = Ratio of oxazepam level in brain to blood in albino mouse at 10 mg equivalent of oxazepam/kg after 2 mins; assay type: ADME, tissue-based

Chain of serum albumin (P02768 whole entry): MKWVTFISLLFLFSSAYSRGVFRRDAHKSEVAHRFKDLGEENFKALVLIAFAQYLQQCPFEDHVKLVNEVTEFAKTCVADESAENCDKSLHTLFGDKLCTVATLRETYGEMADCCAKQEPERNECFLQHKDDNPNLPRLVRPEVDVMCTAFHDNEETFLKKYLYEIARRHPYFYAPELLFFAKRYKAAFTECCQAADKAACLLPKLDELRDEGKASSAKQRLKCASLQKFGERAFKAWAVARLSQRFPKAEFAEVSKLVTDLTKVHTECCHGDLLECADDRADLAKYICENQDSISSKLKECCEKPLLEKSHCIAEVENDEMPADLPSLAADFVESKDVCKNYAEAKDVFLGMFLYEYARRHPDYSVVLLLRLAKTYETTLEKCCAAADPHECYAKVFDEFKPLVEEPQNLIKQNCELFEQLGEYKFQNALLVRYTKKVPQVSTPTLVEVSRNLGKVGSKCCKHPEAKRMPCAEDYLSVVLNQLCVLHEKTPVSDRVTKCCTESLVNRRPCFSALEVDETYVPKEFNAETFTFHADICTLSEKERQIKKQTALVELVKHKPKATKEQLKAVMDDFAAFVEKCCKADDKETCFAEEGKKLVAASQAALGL

Work on `CC(=O)OC1N=C(c2ccccc2)c2cc(Cl)ccc2NC1=O` (stereo not given) yielded a fraction unbound at 10 µM [1] of 0.285 and a fraction unbound at 10 µM (serum albumin) of 0.246.

`COC(=O)CCC(=O)OC1N=C(c2ccccc2)c2cc(Cl)ccc2NC1=O` (stereo not given) showed a fraction unbound at 10 µM [1] of 0.299 and a fraction unbound at 10 µM (serum albumin) of 0.172.

For `O=C(CCc1ccccc1)OC1N=C(c2ccccc2)c2cc(Cl)ccc2NC1=O` (stereo not given), the fraction unbound at 10 µM (serum albumin) was 0.052.

`CC(C)C(=O)OC1N=C(c2ccccc2)c2cc(Cl)ccc2NC1=O` (stereo not given) gave a fraction unbound at 10 µM [1] of 0.147 and a fraction unbound at 10 µM (serum albumin) of 0.078.

Work on `O=C(CCCc1ccccc1)OC1N=C(c2ccccc2)c2cc(Cl)ccc2NC1=O` (stereo not given) yielded a fraction unbound at 10 µM [1] of 0.102 and a fraction unbound at 10 µM (serum albumin) of 0.034.

Work on `CCC(=O)OC1N=C(c2ccccc2)c2cc(Cl)ccc2N[14C]1=O` (stereo not given) yielded a Ratio [2] of 2, a Drug recovery (Mus musculus [3]) of 19% and a Ratio [4] of 3. For the same compound, the Ratio [5] was 2.8, the Ratio [6] was 3.8 and the Ratio [7] was 2.4. The Ratio [8] was 2.8.

Compound `CC(C)CC(=O)OC1N=C(c2ccccc2)c2cc(Cl)ccc2NC1=O` (stereo not given) has a fraction unbound at 10 µM [1] of 0.067 and a fraction unbound at 10 µM (serum albumin) of 0.093.

Work on `CC(C)(C)C(=O)OC1N=C(c2ccccc2)c2cc(Cl)ccc2N[14C]1=O` (stereo not given) yielded a Ratio [2] of 1.7, a Ratio [9] of 2.2 and a Ratio [10] of 2.5. It also gave a Drug recovery (Mus musculus [11]) of 7%, a Ratio [12] of 2 and a Ratio [5] of 2.

`CC(C)C(=O)OC1N=C(c2ccccc2)c2cc(Cl)ccc2N[14C]1=O` (stereo not given) gave a Ratio [13] of 0.7, a Ratio [14] of 1.8 and a Ratio [15] of 2.3. It also gave a Ratio [16] of 1.2 and a Ratio [17] of 1.9.

In the case of `CCCC(=O)OC1N=C(c2ccccc2)c2cc(Cl)ccc2NC1=O` (stereo not given), the fraction unbound at 10 µM [1] is reported as 0.149 and the fraction unbound at 10 µM (serum albumin) is reported as 0.089.

Work on `O=C(CCc1ccccc1)OC1N=C(c2ccccc2)c2cc(Cl)ccc2N[14C]1=O` (stereo not given) yielded a Ratio [18] of 0.6, a Ratio [14] of 0.5 and a Drug recovery (Mus musculus [19]) of 26%. It also gave a Ratio [15] of 2.2, a Ratio [20] of 0.4 and a Ratio [16] of 0.5. The Ratio [17] was 1.4.

In the case of `CCC(CC)C(=O)OC1N=C(c2ccccc2)c2cc(Cl)ccc2NC1=O` (stereo not given), the fraction unbound at 10 µM [1] is reported as 0.038 and the fraction unbound at 10 µM (serum albumin) is reported as 0.06.

With `CC(Cc1ccccc1)C(=O)OC1N=C(c2ccccc2)c2cc(Cl)ccc2N[14C]1=O` (single isomer, unassigned; (+)) the Drug recovery (Mus musculus [21]) was 34%.

For `CC(=O)OC1N=C(c2ccccc2)c2cc(Cl)ccc2N[14C]1=O` (stereo not given), the Ratio [2] was 3.4, the Ratio [9] was 2.4 and the Ratio [10] was 4. For the same compound, the Drug recovery (Mus musculus [22]) was 0%, the Ratio [12] was 2 and the Ratio [6] was 4.

With `CCCC(=O)OC1N=C(c2ccccc2)c2cc(Cl)ccc2N[14C]1=O` (stereo not given) the Ratio [23] was 1.4, the Ratio [24] was 2 and the Ratio [25] was 0.4. The Ratio [26] was 0.2, the Ratio [27] was 0.3 and the Ratio [28] was 0.8.

With `CC(Cc1ccccc1)C(=O)OC1N=C(c2ccccc2)c2cc(Cl)ccc2NC1=O` (stereo not given) the fraction unbound at 10 µM [1] was 0.111 and the fraction unbound at 10 µM (serum albumin) was 0.051.

In the case of `O=C(CCCc1ccccc1)OC1N=C(c2ccccc2)c2cc(Cl)ccc2N[14C]1=O` (stereo not given), the Drug recovery (Mus musculus [21]) is reported as 38%, the Ratio [18] is reported as 0.5 and the Ratio [14] is reported as 0.4. For the same compound, the Ratio [15] was 0.9, the Ratio [20] was 0.5 and the Ratio [16] was 0.3. It also gave a Ratio [17] of 1.

In the case of `CC(C)(Cc1ccccc1)C(=O)OC1N=C(c2ccccc2)c2cc(Cl)ccc2NC1=O` (stereo not given), the fraction unbound at 10 µM [1] is reported as 0.113 and the fraction unbound at 10 µM (serum albumin) is reported as 0.022.

With `CC(Cc1ccccc1)C(=O)OC1N=C(c2ccccc2)c2cc(Cl)ccc2N[14C]1=O` (single isomer, unassigned; (-)) the Ratio [14] was 1.6, the Ratio [15] was 2.1 and the Ratio [20] was 0.3. For the same compound, the Ratio [16] was 1.1 and the Ratio [17] was 2.

In the case of `CCC(CC)C(=O)OC1N=C(c2ccccc2)c2cc(Cl)ccc2N[14C]1=O` (stereo not given), the Ratio [9] is reported as 1, the Ratio [10] is reported as 1.4 and the Ratio [12] is reported as 0.6. For the same compound, the Ratio [5] was 1.1, the Ratio [29] was 0.7 and the Ratio [8] was 1.7.
